A selection: hits, their analogues and other compounds. The true share with any hit is near 3.5%.
RGS4 block: inhibitors of human RGS4 | P49798 | HEK293 M3R/RGS4 inducible, Fluo-4 calcium flux; hits give high values; triggered by carbachol at its EC20 | B-score at 10 µM | actives 0.45% (n = 310,000);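 active means B-score, a plate-corrected calcium signal, over three deviations above library mean, with baseline fluorescence within five deviations of library mean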;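 further: RGS4 expression induced by doxycycline in cells with stable M3 receptor; B-score is computed from the integrated fluorescence ratio over baseline after carbachol; higher B-score means a larger calcium signal and so more RGS4 inhibition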
Target sequence (P49798 whole entry, looked up): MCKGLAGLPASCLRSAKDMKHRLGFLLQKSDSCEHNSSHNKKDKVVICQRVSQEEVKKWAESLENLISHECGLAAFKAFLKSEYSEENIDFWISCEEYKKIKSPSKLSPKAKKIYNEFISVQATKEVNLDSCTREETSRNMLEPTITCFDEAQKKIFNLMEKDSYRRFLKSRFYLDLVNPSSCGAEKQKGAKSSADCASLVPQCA
MrgX1 agonist: agonists of human MrgX1 receptor. Q96LB2. MrgX1-HEK293 cells, Fluo-4 calcium fluorescence, agonist mode; hits give high values. B-score at 10 µM. actives 0.44% (n = 310,000);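 active means calcium response B-score plate-corrected fluorescence ratio at least 3 library SD, with starting fluorescence B-score inside 5 SD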
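Test system: HEK293 cells stably expressing human MrgX1 receptor; Input: fifteen thousand cells per well; Dosing: compound delivered in addition one of three; Schedule: overnight seeding, then 1 h dark dye loading; Technique: Fluo-4 NW calcium fluorescence; Measure: B-scored fluorescence response ratio; Controls: positive and negative controls per plate.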
RGS4 pot: RGS4 potentiation or activation; HEK293 M3R/inducible RGS4, carbachol calcium flux Fluo4; hits give low values; B-score at 10 µM; actives 0.92% (n = 310,000); AID 463111;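 active means B-score of the integrated calcium signal more than 4 SD below the library mean, with starting fluorescence not abnormally high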;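 further: negative B-score means reduced calcium response which marks RGS4 activation or potentiation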
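Assay system: HEK293 FlpIn-TREx cells, stable M3R, doxycycline-inducible RGS4 / Probe or stimulus: carbachol, ECmax concentration / Times: overnight RGS4 induction, 30 min dye load 37 °C, 20 min compound RT / Signal: kinetic calcium fluorescence imaging with Fluo4-AM dye, 2 µM / Measure: Agonist-evoked peak-minus-minimum fluorescence over baseline, integrated ratio, B score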
MrgX1 PAM: human MrgX1 positive allosteric modulation, primary screen | Q96LB2 | MrgX1-HEK293, Fluo-4 calcium flux, FDSS; hits give high values | B-score at 10 µM | actives 0.63% (n = 310,000) | AID 588675;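 active means plate-corrected calcium response at least 3 library SD above typical, normal starting fluorescence, not activating the receptor alone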;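 further: compound read alongside a low EC10 to EC30 dose of BAM8-22 agonist; peak minus trough fluorescence over baseline measured at the second addition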
MrgX1 antagonist: antagonists of human MrgX1 receptor; MRGX1-HEK293 calcium flux, Fluo-4, BAM8-22 antagonism; hits give low values; B-score at 10 µM; actives 1.3% (n = 310,000); AID 588676;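 active means calcium-response B-score plate-corrected more than 3 library SD below zero, starting fluorescence within 5 deviations, no agonist response on first addition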;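 further: peak minus trough fluorescence over baseline after final BAM8-22 challenge near maximal dose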
RGS4 block valid: RGS4 inhibitor validation | shares compounds with RGS4 block | HEK293 M3R/RGS4, carbachol calcium Fluo-4 fluorescence; carbachol added at its EC20; 0 = buffer wells, 100 = carbachol control | calcium response, % at 10 µM | actives 65% (n = 1,700) | AID 492999;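 active means duplicate-averaged calcium response above the buffer-only control mean plus 5 SD of those controls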;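 further: integrated fluorescence ratio F max minus min over baseline F0; higher response in RGS4-induced cells means RGS4 inhibition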
RGS4 uninduced: non-induced cell nonspecific activity of RGS4 inhibitors | shares compounds with RGS4 block | HEK293 M3R non-induced, carbachol calcium Fluo-4; submaximal (EC20) carbachol stimulus; buffer wells 0%, carbachol control wells 100% | activity (percent), % at 10 µM | actives 20% (n = 1,900); call rule not given here;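 further: RGS4 induction absent so cells express M3R without RGS4; higher means more calcium signal and flags a non-specific hit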
M3R basal Ca ctr: signal in non-induced cells without carbachol, RGS4 inhibitor counter-screen; shares compounds with RGS4 block; HEK293 M3R/RGS4 non-induced, Fluo-4 calcium, no carbachol; normalised: buffer wells 0%, carbachol wells 100%; calcium response (agonist-mode artifact), % at 10 µM; actives 22% (n = 1,900); AID 493001;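 active means duplicate-averaged calcium rise in uninduced cells above buffer wells' mean plus 5 SD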
An asterisk follows results filed as active.

N#Cc1c(N2CCOCC2)nc(-c2ccco2)c2c1CCCC2 was read as RGS4 block inactive, MrgX1 agonist inactive, RGS4 pot inactive, MrgX1 PAM inactive, MrgX1 antagonist inactive, RGS4 block valid inactive, RGS4 uninduced inactive and M3R basal Ca ctr inactive.
`O=C1NN(c2ccc(F)c(Cl)c2)C(=O)/C1=C\c1cccc(OC(=O)c2cccs2)c1` gave RGS4 block 18*, MrgX1 agonist 27*, RGS4 pot inactive, MrgX1 PAM inactive, MrgX1 antagonist inactive, RGS4 block valid 58%*, RGS4 uninduced inactive and M3R basal Ca ctr 14%*.
For COc1ccc(OC)c2sc(NC(=O)CCS(=O)(=O)c3ccccc3)nc12 the results were RGS4 block inactive, MrgX1 agonist inactive, RGS4 pot inactive, MrgX1 PAM inactive and MrgX1 antagonist inactive.
Screening COC(=O)c1ccc(Cn2cc(/C=C\[N+](=O)[O-])c3ccccc32)o1 returned RGS4 block 5.4*, MrgX1 agonist inactive, RGS4 pot inactive, MrgX1 PAM inactive, MrgX1 antagonist inactive, RGS4 block valid 67%*, RGS4 uninduced 48%* and M3R basal Ca ctr 40%*.
`Cc1ccc(/C=C/C(=O)NCc2ccc3c(c2)OCO3)o1` gave RGS4 block 5.6*, MrgX1 agonist inactive, RGS4 pot inactive, MrgX1 PAM inactive, MrgX1 antagonist inactive, RGS4 block valid 10%*, RGS4 uninduced inactive and M3R basal Ca ctr inactive.
`O=C(NCCc1ccccc1)C(c1cccs1)N(C(=O)c1csnn1)C1CC1` (stereo not given) gave RGS4 block inactive, MrgX1 agonist inactive, RGS4 pot inactive, MrgX1 PAM inactive and MrgX1 antagonist inactive.
Screening COc1ccc(NCc2nnc(SCc3ccc(Cl)cc3)n2-c2ccccc2)cc1 returned RGS4 block 8*, MrgX1 agonist inactive, RGS4 pot inactive, MrgX1 PAM inactive, MrgX1 antagonist inactive, RGS4 block valid 62%*, RGS4 uninduced 40%* and M3R basal Ca ctr 38%*.
`Cc1nn(CC(=O)NCc2cccs2)c(=O)c2nn(-c3ccccc3)c(C)c12` gave RGS4 block inactive, MrgX1 agonist inactive, RGS4 pot inactive, MrgX1 PAM inactive, MrgX1 antagonist inactive, RGS4 block valid inactive, RGS4 uninduced inactive and M3R basal Ca ctr inactive.
Screening OCC1(Cc2ccccc2)CCCN(Cc2ccc(-c3ccco3)cc2)C1 (stereo not given) returned RGS4 block inactive, MrgX1 agonist inactive, RGS4 pot inactive, MrgX1 PAM inactive and MrgX1 antagonist inactive.
`COc1ccc(-c2csc(Nc3cc(C)ccn3)n2)cc1C` gave RGS4 block 9.8*, MrgX1 agonist inactive, RGS4 pot inactive, MrgX1 PAM inactive, MrgX1 antagonist inactive, RGS4 block valid 34%*, RGS4 uninduced 39%* and M3R basal Ca ctr inactive.
Screening CNC(=O)c1[nH]cnc1C(=O)Nc1ccccn1 returned RGS4 block inactive, MrgX1 agonist inactive, RGS4 pot inactive, MrgX1 PAM inactive, MrgX1 antagonist inactive, RGS4 block valid inactive, RGS4 uninduced inactive and M3R basal Ca ctr inactive.
For Oc1ccc(C[C@H]2CNCCN2CCC23CC4CC(CC(C4)C2)C3)cc1 the results were RGS4 block inactive, MrgX1 agonist inactive, RGS4 pot inactive, MrgX1 PAM inactive, MrgX1 antagonist inactive, RGS4 uninduced inactive and M3R basal Ca ctr inactive.
COC(=O)c1cccc(N(C(=O)c2cnccn2)C(C(=O)NC2CCCCC2)c2cn(C)nc2C)c1 (stereo not given) was read as RGS4 block inactive, MrgX1 agonist inactive, RGS4 pot inactive, MrgX1 PAM inactive and MrgX1 antagonist inactive.

High-throughput results deposited in PubChem BioAssay by Johns Hopkins Ion Channel Center.
